Measurements as given in ChEMBL document CHEMBL2163200, “Synthesis, biological evaluation, and structure-activity relationships of novel substituted N-phenyl ureidobenzenesulfonate derivatives blocking cell cycle progression in S-phase and inducing DNA double-strand breaks” (J Med Chem, 2012).
Activity calls are given as the source filed them. The rule behind the calls is not given here.

Key:
Jurkat [1] = experiment: Cell cycle arrest in human Jurkat E6-1 cells assessed as accumulation at S phase at 48 uM after 24 hrs by FACS flow cytometry; type: functional
Outline: (§1)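 Jurkat E6 T-lymphoblasts in RPMI 1640 with 10% FBS, 37 °C, 5% CO2. […] Chicken red blood cells were added as internal standard. Cells were fixed in ice-cold EtOH and stained with 1 μg/mL DAPI on ice for 1 h before flow cytometry of phase distribution. Vehicle control was 0.5% DMSO.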

Jurkat [2] = experiment: Cell cycle arrest in human Jurkat E6-1 cells assessed as accumulation at G2/M phase at 48 uM after 24 hrs by FACS flow cytometry; type: functional
Outline: (§2)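 Jurkat E6 cells grown in RPMI 1640 with 10% FBS at 37 °C, 5% CO2. Compounds were serially diluted in medium starting 50% above the M21 IC50. 4.0 × 10^5 cells were exposed for 24 h, then washed and spiked with chicken red blood cells as internal standard. Cells were fixed in ice-cold ethanol, stained with 1 μg/mL DAPI on ice for 1 h, and phase distribution was read by flow cytometry. The control was 0.5% DMSO.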

HT-29 = experiment: Cytotoxicity against human HT-29 cells after 48 hrs by SRB assay; type: functional, cell-based; conditions: HT-29, 48 h
Outline: (§3)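 NCI sulforhodamine B protocol. Cells were grown in high-glucose DMEM with 5% FBS and seeded per well at 4 × 10^3 (HT-29), 3.5 × 10^3 (M21) or 3 × 10^3 (MCF-7), then allowed 24 h to attach. Serial dilutions from 200 μM to 780 nM final were applied in DMSO <0.5% for 48 h. Cells were fixed with cold TCA (10% final) and stained with SRB, with absorbance read at 530–568 nm. Growth inhibition was computed against day-0 plates, giving the 50% inhibitory concentration. At least two experiments in triplicate, CV <10%.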

M21 [3] = experiment: Cytotoxicity against human M21 cells after 48 hrs by SRB assay; type: functional, cell-based; conditions: M21, 48 h; outline: as §3
Jurkat [4] = experiment: Cell cycle arrest in human Jurkat E6-1 cells assessed as accumulation at G0/G1 phase at 48 uM after 24 hrs by FACS flow cytometry; type: functional
Outline: (§4)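 Jurkat E6 cells cultured in RPMI 1640 with 10% FBS at 37 °C, 5% CO2. Compounds serially diluted in medium, starting 50% above the M21 IC50. 4.0 × 10^5 cells were exposed for 24 h. Cells were washed with PBS, chicken red blood cells added as internal standard, and fixed in ice-cold EtOH. After 1 h on ice in PBS with 1 μg/mL DAPI, phase distribution was read by flow cytometry. DMSO-treated cells served as control.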

Jurkat [5] = experiment: Cell cycle arrest in human Jurkat E6-1 cells assessed as accumulation at G0/G1 phase at 12 uM after 24 hrs by FACS flow cytometry; type: functional; outline: as §4
Jurkat [6] = experiment: Cell cycle arrest in human Jurkat E6-1 cells assessed as accumulation at S phase at 12 uM after 24 hrs by FACS flow cytometry; type: functional; outline: as §2
Jurkat [7] = experiment: Cell cycle arrest in human Jurkat E6-1 cells assessed as accumulation at G2/M phase at 12 uM after 24 hrs by FACS flow cytometry; type: functional; outline: as §4
M21 [8] = experiment: Induction of DNA damage response in human M21 cells assessed as phosphorylation of H2AX into gammaH2AX at IC50 after 24 hrs by DAPI staining-based immunofluorescence assay; type: functional, cell-based
Outline: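 M21 cells (1 × 10^5) on fibronectin-coated coverslips, grown 24 h, then exposed to agent for 24 h at 37 °C; 0.5% DMSO control. Fixed with 3.7% formaldehyde and permeabilized with 0.1% saponin/3% BSA. Probed with mouse anti-H2AX pS139 antibody for 2 h at room temperature. Nuclei counterstained with DAPI; nuclear γH2AX foci viewed by epifluorescence microscopy.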

Jurkat [9] = experiment: Cell cycle arrest in human Jurkat E6-1 cells assessed as accumulation at G0/G1 phase at 32 uM after 24 hrs by FACS flow cytometry; type: functional; outline: as §4
Jurkat [10] = experiment: Cell cycle arrest in human Jurkat E6-1 cells assessed as accumulation at S phase at 32 uM after 24 hrs by FACS flow cytometry; type: functional; outline: as §1
Jurkat [11] = experiment: Cell cycle arrest in human Jurkat E6-1 cells assessed as accumulation at G2/M phase at 32 uM after 24 hrs by FACS flow cytometry; type: functional; outline: as §2
MCF7 = experiment: Cytotoxicity against human MCF7 cells after 48 hrs by SRB assay; type: functional, cell-based; conditions: MCF7, 48 h; outline: as §3
Jurkat [12] = experiment: Cell cycle arrest in human Jurkat E6-1 cells assessed as accumulation at S phase at 15 uM after 24 hrs by FACS flow cytometry; type: functional; outline: as §2
Jurkat [13] = experiment: Cell cycle arrest in human Jurkat E6-1 cells assessed as accumulation at G2/M phase at 15 uM after 24 hrs by FACS flow cytometry; type: functional; outline: as §4
HT-1080 = experiment: Antitumor activity against human HT1080 cells xenografted in chicken chorioallantoic membrane assessed as inhibition of tumor growth at 30 ug per egg, iv administered on day 11 measured on day 17 by CAM assay; type: functional
Outline: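 HT-1080 fibrosarcoma cells (3.5 × 105/egg) were applied onto freshly exposed CAM of fertilized chicken eggs. On day 11, drug from a DMSO stock was diluted in Cremophor EL/99% ethanol/PBS (1/1/14 v/v) and 100 μL was injected into a vein under the CAM. Groups of 10–12 eggs were kept to day 17, embryos were euthanized at 4 °C for ≥4 h, and tumor wet weight was recorded.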

[14] = Toxicity in fertilized chicken embryo assessed as mortality rate at 30 ug per egg, iv administered on day 11 measured on day 17 by CAM assay; type: organism-based, Gallus gallus; conditions: in vivo, read-out: Activity
Outline: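 Fertilized chicken eggs grafted on the CAM with HT-1080 cells (3.5 × 105/egg) received a 100 μL intravenous injection under the CAM on day 11. The drug was diluted in Cremophor EL/99% ethanol/PBS (1/1/14 v/v). Groups held 10–12 eggs and were incubated until day 17, when dead embryos and signs of toxicity were counted per group.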

Jurkat [15] = experiment: Cell cycle arrest in human Jurkat E6-1 cells assessed as accumulation at G0/G1 phase at 15 uM after 24 hrs by FACS flow cytometry; type: functional; outline: as §4
Jurkat [16] = experiment: Cell cycle arrest in human Jurkat E6-1 cells assessed as accumulation at S phase at 31 uM after 24 hrs by FACS flow cytometry; type: functional; outline: as §1
Jurkat [17] = experiment: Cell cycle arrest in human Jurkat E6-1 cells assessed as accumulation at G2/M phase at 31 uM after 24 hrs by FACS flow cytometry; type: functional; outline: as §2
Jurkat [18] = experiment: Cell cycle arrest in human Jurkat E6-1 cells assessed as accumulation at G0/G1 phase at 31 uM after 24 hrs by FACS flow cytometry; type: functional; outline: as §4
Jurkat [19] = experiment: Cell cycle arrest in human Jurkat E6-1 cells assessed as accumulation at S phase at 16 uM after 24 hrs by FACS flow cytometry; type: functional; outline: as §2
Jurkat [20] = experiment: Cell cycle arrest in human Jurkat E6-1 cells assessed as accumulation at G2/M phase at 16 uM after 24 hrs by FACS flow cytometry; type: functional; outline: as §4
Jurkat [21] = experiment: Cell cycle arrest in human Jurkat E6-1 cells assessed as accumulation at G0/G1 phase at 16 uM after 24 hrs by FACS flow cytometry; type: functional; outline: as §4
Jurkat [22] = experiment: Cell cycle arrest in human Jurkat E6-1 cells assessed as accumulation at G0/G1 phase at 22 uM after 24 hrs by FACS flow cytometry; type: functional; outline: as §4
Jurkat [23] = experiment: Cell cycle arrest in human Jurkat E6-1 cells assessed as accumulation at S phase at 22 uM after 24 hrs by FACS flow cytometry; type: functional; outline: as §2
Jurkat [24] = experiment: Cell cycle arrest in human Jurkat E6-1 cells assessed as accumulation at G2/M phase at 22 uM after 24 hrs by FACS flow cytometry; type: functional; outline: as §2

SMILES: Cc1ccccc1NS(=O)(=O)c1ccc(NC(=O)NCCCl)cc1
- Activity (Jurkat [1]): 35%
- Activity (Jurkat [2]): 20%
- IC50 (HT-29): 55 µM
- IC50 (M21 [3]): 63 µM
- Activity (Jurkat [4]): 45%

SMILES: CCNC(=O)Nc1cccc(S(=O)(=O)Oc2ccccc2CC)c1
- Activity (Jurkat [5]): 26%
- Activity (Jurkat [6]): 63%
- Activity (Jurkat [7]): 11%
- Activity (M21 [8]): Active
- IC50 (HT-29): 33 µM
- IC50 (M21 [3]): 30 µM

SMILES: CCNC(=O)Nc1cccc(S(=O)(=O)Oc2ccc(O)cc2)c1
- Activity (Jurkat [9]): 43%
- Activity (Jurkat [10]): 39%
- Activity (Jurkat [11]): 18%
- IC50 (HT-29): 75 µM
- IC50 (M21 [3]): 42 µM
- IC50 (MCF7): 64 µM

SMILES: CCc1ccccc1OS(=O)(=O)c1ccc(NC(=O)NCCCCl)cc1
- Activity (Jurkat [12]): 63%
- Activity (Jurkat [13]): 11%
- Activity (M21 [8]): Active
- TGI (HT-1080): 68%
- mortality at 6 days [14]: 0%
- IC50 (M21 [3]): 15 µM
- Activity (Jurkat [15]): 26%

SMILES: O=C(NCCCCl)Nc1ccc(S(=O)(=O)Oc2ccc(O)cc2)cc1
- Activity (Jurkat [16]): 65%
- Activity (Jurkat [17]): 12%
- Activity (M21 [8]): Active
- IC50 (HT-29): 50 µM
- IC50 (M21 [3]): 47 µM
- IC50 (MCF7): 51 µM
- Activity (Jurkat [18]): 23%

SMILES: CCc1ccccc1NS(=O)(=O)c1ccc(NC(=O)NCCCl)cc1
- Activity (Jurkat [19]): 43%
- Activity (Jurkat [20]): 16%
- Activity (Jurkat [21]): 41%
- IC50 (HT-29): 40 µM
- IC50 (M21 [3]): 68 µM
- IC50 (MCF7): 33 µM

SMILES: CCCc1ccccc1NS(=O)(=O)c1ccc(NC(=O)NCCCCl)cc1
- Activity (Jurkat [22]): 36%
- Activity (Jurkat [23]): 41%
- Activity (Jurkat [24]): 23%
- IC50 (HT-29): 26 µM
- IC50 (M21 [3]): 38 µM
- IC50 (MCF7): 35 µM
